The values below come from PubChem BioAssay.

Test [1] can be described thus: reduced viability of SK-BR-3 breast cancer cells – cell-based, 24 h, human, pilot screen (AID 572;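 active means viability at or below 10% of carrier control in both of two separate runs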;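 further: compound exposure lasted between 18 and 24 h rather than exactly 24 h; 100% = carrier-treated control wells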). To be noted: SK-BR-3 viability, CellTiter-Glo luminescence, at 10 µM, stronger effect = lower value. (ATP-based viability assays read luminescence as a measure of living cells.)
Test [2] is described as follows: HUVEC growth inhibition – cell-based, human, primary screen (AID 575;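 active means viability at or below 30% in both replicate assays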;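 further: 100% = median of untreated cell wells with 0.1% DMSO on each plate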). To be noted: HUVEC proliferation, CellTiter-Glo luminescence, 72 h; at 10 µM; stronger effect = lower value. A digest of the protocol: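 System – primary HUVEC, no more than 12 passages · Medium – Low-serum (2% FBS) EBM, supplemented · Times – 72 h exposure, 37 °C, 5% CO2, 30 min RT equilibration · Measured by – luminescent ATP assay · Read-out – % viability relative to median vehicle-well signal on each plate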

The nature of test [3]: H69AR cell proliferation blockers – human, duplicate replicates, primary screen (AID 580;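 active means viability at or under a set limit in both replicates, limit being median viability minus 3 SD, cut at about 48% in these data, passing the limit was not always enough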;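 further: 100% = mean luminescence of untreated wells and 0% = no signal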). To be noted: H69AR lung tumor cells viability, ATP luminescence, 72 h; at 10 µM; stronger effect = lower value.
Test [4] can be described thus: MRP1 drug-resistance reversers in H69AR cells – cell-based, doxorubicin co-treatment, pilot screen (AID 601). To be noted: CellTiter-Glo, 72 h, at 10 µM; for differential viability (reversal): stronger effect = higher value.
The nature of test [5]: yeast transport mutant growth inhibition pilot in 384-well plates, post-Golgi transport modulator project (AID 636; in the data active means inhibition above about 31%). As to conditions: absorbance 615 nm, about 18 h, stronger effect = higher value.
A short description of test [6]: growth suppression of yeast trafficking mutant, preliminary HTS, modulators of trafficking downstream of Golgi apparatus project, 1536-format plate, OD 615 nm (AID 637; in the data active means inhibition above about 30%). As to conditions: yeast transport mutant growth, absorbance 615 nm, 18 h; stronger effect = higher value.
The mark [7] stands for this setting: H69AR cells + 2 uM doxorubicin, measured here: viability with 2 uM doxorubicin, stronger effect = lower value.
[8] abbreviates: H69AR cells, compound alone cytotoxicity.

Active and inactive are the calls of the source.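 How the source made its calls, unless noted: active means viability loss from added drug above about 55%, and viability with drug at most 40%, in both replicates (limit read from the data, passing the limit was not always enough); inconclusive means both conditions met in only one replicate; inactive means neither replicate meets both conditions.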

One may read the viability as a read-out of living cells in per cent, often relative to untreated cells. In general, inhibition refers to the change of the read-out against control, counted positive when it falls. For `Nn1c(SCC(=O)Nc2ccccc2)nnc1-c1cccnc1`, the viability in test [1] is 78% (inactive); in test [2], 96.9% (inactive); in test [3], 88.1% (inactive); in test [4] (setting [7]), 85.8%; in test [4] (setting [8]), 88.1%. Moreover, the differential viability (reversal) in test [4] (H69AR cells + 2 uM doxorubicin) is 2.29% (inactive). In addition, the figures for the inhibition in test [5] and in test [6] were -8% (inactive) and 3.64% (inactive), respectively.
Turning to `COc1ccc(Cn2nnnc2C(c2ccccn2)N2CCN(c3cc(Cl)ccc3C)CC2)cc1` (centres undefined), the viability in test [1] was 101% (inactive); in test [2], 73.1% (inactive); in test [3] it was 77.3% (inactive); in test [4] (setting [7]), 85%; in test [4] (setting [8]), 77.3%. Also, the differential viability (reversal) in test [4] (H69AR cells + 2 uM doxorubicin) is -7.71% (inactive). Besides, the inhibition is -2.43% (inactive) in test [5] and 31.6% (active) in test [6].
On to `N=c1nc(N2CCCCC2)cc(N)n1O`, for which the viability in test [1] was 96% (inactive); in test [2] it was 89.3% (inactive); in test [3], 99.8% (inactive); in test [4] (setting [7]) it was 92%; in test [4] (setting [8]), 99.8%. Besides, the differential viability (reversal) in test [4] (H69AR cells + 2 uM doxorubicin) is 7.85% (inactive). Besides, the results for the inhibition in test [5] and in test [6] were -1.17% (inactive) and -1.83% (inactive), respectively.
Take `COCC(=O)n1nc(NCc2ccc(OC)cc2)nc1NCc1ccc(OC)cc1`: the viability in test [1] is 116% (inactive); in test [2] it was 105% (inactive); in test [3], 99.8% (inactive); in test [4] (setting [7]), 90.5%; in test [4] (setting [8]), 99.8%. Further, in test [4] (H69AR cells + 2 uM doxorubicin), the differential viability (reversal) was 9.29% (inactive). Moreover, the figures for the inhibition in test [5] and in test [6] were 53.3% (active) and 28.6% (inactive), respectively.
For `Cc1[nH]c(C(=O)N2CCCCC2)c(C)c1C(=O)NC1CCCCC1`, the viability in test [1] was 88% (inactive); in test [2], 92.4% (inactive); in test [3], 103% (inactive); in test [4] (setting [7]) it was 84.4%; in test [4] (setting [8]) it was 103%. In test [4] (H69AR cells + 2 uM doxorubicin), the differential viability (reversal) is 18.4% (inactive). The inhibition in test [5] is 1.43% (inactive); in test [6] it was 0.66% (inactive).
In the case of `CCc1nnc(NC(=O)CSc2nc(-c3ccc(OC)cc3)ns2)s1`, the viability in test [1] is 110% (inactive); in test [2], 101% (inactive); in test [3] it was 93.1% (inactive); in test [4] (setting [7]), 93.7%; in test [4] (setting [8]) it was 93.1%. The differential viability (reversal) in test [4] (H69AR cells + 2 uM doxorubicin) was -0.64% (inactive). Further, the inhibition is -5.07% (inactive) in test [5] and 0.91% (inactive) in test [6].
Regarding `CN(C)CCCOC(=O)CCc1ccccc1`, the viability was 95% (inactive) in test [1]; 126% (inactive) in test [2]; 96.3% (inactive) in test [3]; 93.9% in test [4] (setting [7]); 96.3% in test [4] (setting [8]). Moreover, the differential viability (reversal) in test [4] (H69AR cells + 2 uM doxorubicin) is 2.46% (inactive). For the same molecule, the inhibition in test [5] was -4.73% (inactive); in test [6], -7.09% (inactive).
For the molecule `Cc1ccc(Cl)cc1N1CCN(C(=O)CN2C(=O)c3cccc4cccc2c34)CC1`, the viability in test [1] was 94.5% (inactive); in test [2], 66.6% (inactive); in test [3], 72.1% (inactive); in test [4] (setting [7]), 76.3%; in test [4] (setting [8]), 72.1%. For the same molecule, the differential viability (reversal) in test [4] (H69AR cells + 2 uM doxorubicin) was -4.18% (inactive). The inhibition in test [5] was -4.42% (inactive); in test [6], 3.65% (inactive).
Turning to `CCCC1(CCC)NC(=O)NC1=O`, the viability in test [1] is 121% (inactive); in test [2], 94.7% (inactive); in test [3] it was 98.2% (inactive); in test [4] (setting [7]), 98.1%; in test [4] (setting [8]) it was 98.2%. In test [4] (H69AR cells + 2 uM doxorubicin), the differential viability (reversal) is 0.09% (inactive). Further, the inhibition in test [5] was -0.26% (inactive); in test [6], 0.66% (inactive).
Consider `O=C(CCCOc1ccccc1)N1CCN(c2ccccn2)CC1`, for which the viability is 99% (inactive) in test [1]; 97.7% (inactive) in test [2]; 104% (inactive) in test [3]; 97.8% in test [4] (setting [7]); 104% in test [4] (setting [8]). Moreover, in test [4] (H69AR cells + 2 uM doxorubicin), the differential viability (reversal) is 5.88% (inactive). In addition, the values for the inhibition in test [5] and in test [6] were -0.39% (inactive) and -5.74% (inactive), respectively.
As for `Cc1cc(C(=O)Nc2c(C)n(C)n(-c3ccccc3)c2=O)c(C)o1`, the viability in test [1] was 71% (inactive); in test [2] it was 105% (inactive); in test [3] it was 110% (inactive); in test [4] (setting [7]), 98.4%; in test [4] (setting [8]), 110%. Besides, the differential viability (reversal) in test [4] (H69AR cells + 2 uM doxorubicin) is 11.8% (inactive). For the same molecule, the inhibition in test [5] is -8.08% (inactive); in test [6] it was 4.91% (inactive).
As to `COC(=O)c1ccc2c(=O)n(NC(C)=O)c(=S)[nH]c2c1`, the viability in test [1] was 93% (inactive); in test [2] it was 109% (inactive); in test [3], 93.7% (inactive); in test [4] (setting [7]) it was 83%; in test [4] (setting [8]), 93.7%. Moreover, in test [4] (H69AR cells + 2 uM doxorubicin), the differential viability (reversal) was 10.7% (inactive). Also, the inhibition in test [5] was -6.67% (inactive); in test [6], 3.09% (inactive).
For the molecule `Cc1cc(NCC2CCCO2)n2c(nc3ccccc32)c1C#N` (centres undefined), the viability in test [1] is 79% (inactive); in test [2], 81.2% (inactive); in test [3], 71% (inactive); in test [4] (setting [7]), 32.1%; in test [4] (setting [8]), 71%. In addition, the differential viability (reversal) in test [4] (H69AR cells + 2 uM doxorubicin) is 38.9% (inactive). Moreover, the inhibition in test [5] is -6.44% (inactive); in test [6], 1.61% (inactive).
Turning to `CN(C)CCC(c1ccc(Br)cc1)c1ccccn1` (centres undefined), the viability in test [1] is 110% (inactive); in test [2] it was 80.3% (inactive); in test [3] it was 102% (inactive); in test [4] (setting [7]) it was 91.4%; in test [4] (setting [8]), 102%. Further, the differential viability (reversal) in test [4] (H69AR cells + 2 uM doxorubicin) was 10.6% (inactive). Besides, the values for the inhibition in test [5] and in test [6] were -2.73% (inactive) and -3.5% (inactive), respectively.
Regarding `O=C(CN1CCC(O)(c2ccc3c(c2)OCO3)CC1)OC1CCCCC1`, the viability in test [1] is 83% (inactive); in test [2] it was 103% (inactive); in test [3], 96.8% (inactive); in test [4] (setting [7]), 93.4%; in test [4] (setting [8]), 96.8%. Also, the differential viability (reversal) in test [4] (H69AR cells + 2 uM doxorubicin) was 3.36% (inactive). Further, the inhibition in test [5] is -7.3% (inactive); in test [6], 2.73% (inactive).
Regarding `COc1cccc(C(=O)NC2=NCCS2)c1`, the viability in test [1] was 109% (inactive); in test [2] it was 100% (inactive); in test [3] it was 96.7% (inactive); in test [4] (setting [7]), 84.6%; in test [4] (setting [8]), 96.7%. In test [4] (H69AR cells + 2 uM doxorubicin), the differential viability (reversal) was 12.1% (inactive). Also, the results for the inhibition in test [5] and in test [6] were -4.11% (inactive) and 0.32% (inactive), respectively.
For the molecule `CS(=O)(=O)N(CC(=O)Nc1ccc2c(c1)OCO2)Cc1ccc(Cl)cc1`, the viability in test [1] is 70% (inactive); in test [2], 88.5% (inactive); in test [3] it was 95% (inactive); in test [4] (setting [7]) it was 103%; in test [4] (setting [8]) it was 95%. For the same molecule, the differential viability (reversal) in test [4] (H69AR cells + 2 uM doxorubicin) was -7.89% (inactive). Also, the results for the inhibition in test [5] and in test [6] were -6.58% (inactive) and 2.73% (inactive), respectively.
For the molecule `Cn1nc(-c2ccc(N3CCCCC3)c(NC(=O)c3ccco3)c2)c2ccccc2c1=O`, the viability in test [1] is 107% (inactive); in test [2] it was 56.2% (inactive); in test [3] it was 32.3% (active); in test [4] (setting [7]) it was 20.8%; in test [4] (setting [8]) it was 32.3%. Besides, the differential viability (reversal) in test [4] (H69AR cells + 2 uM doxorubicin) is 11.6% (inactive). In addition, the inhibition in test [5] is 1.6% (inactive); in test [6] it was 4.35% (inactive).
